Experimental data published in ChEMBL document CHEMBL1121917, “Structure--activity relationships in a broad-spectrum anthelmintic series. Acid chloride phenylhydrazones. 1. Aryl substitutions and chloride variations” (1981).

Tests used:
[1] = test system: Ovis aries; test: Percent reduction in Strongyloides eggs per gram, after treatment with 100 mg/kg dose of compound perorally in sheep; type: functional, Egg; conditions: route oral
In short: (§1)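 Naturally parasitized lambs, dosed orally either with a suspension by stomach tube or with finely ground compound in gelatin capsules by balling gun. Activity was scored by the clinical test method, meaning a significant fall in helminth egg counts after treatment.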

[2] = test system: Ovis aries; test: Percent reduction in Trichuris eggs per gram, after treatment with 100 mg/kg dose of compound perorally in sheep; type: functional, Egg; conditions: route oral; in short: as §1
[3] = test system: Ovis aries; test: Percent reduction in Haemonchus eggs per gram, after treatment with 300 mg/kg dose of compound perorally in sheep; type: functional, Egg; conditions: route oral
In short: (§2)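 Naturally parasitized lambs were dosed orally at the stated mg/kg. Dosing was either as a suspension of finely ground compound by stomach tube, or as ground compound weighed into gelatin capsules and given by balling gun. Activity was scored by the clinical test method: the decrease in posttreatment helminth eggs per gram.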

[4] = test system: Ovis aries; test: Percent reduction in Nematodirus eggs per gram, after treatment with 300 mg/kg dose of compound perorally in sheep; type: functional, Egg; conditions: route oral; in short: as §2
[5] = test system: Ovis aries; test: Percent reduction in Oesophagostomum eggs per gram, after treatment with 100 mg/kg dose of compound perorally in sheep; type: functional, Egg; conditions: route oral; in short: as §2
[6] = species on record: Canis familiaris; test: percent reduction in Ancylostoma eggs per gram, after oral treatment of 100 mg/dog dose of compound in a single treatment; type: functional, Canis lupus familiaris, Egg
In short: (§3)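 Dogs naturally infected with Toxascaris leonina were experimentally infected with mixed Ancylostoma caninum and Uncinaria stenocephala larvae. Finely ground compound was given orally in gelatin capsules. Three egg count determinations were made before and three after treatment in each experiment.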

[7] = test system: Ovis aries; test: Percent reduction in Ostertagia eggs per gram, after treatment with 100 mg/kg dose of compound perorally in sheep; type: functional, Egg; conditions: route oral; in short: as §2
[8] = test system: Ovis aries; test: Percent reduction in Ostertagia eggs per gram, after treatment with 300 mg/kg dose of compound perorally in sheep; type: functional, Egg; conditions: route oral; in short: as §1
[9] = test system: Ovis aries; test: Percent reduction in Trichostrongylus eggs per gram, after treatment with 100 mg/kg dose of compound perorally in sheep; type: functional, Egg; conditions: route oral; in short: as §1
[10] = test system: Ovis aries; test: Percent reduction in Trichostrongylus eggs per gram, after treatment with 400 mg/kg dose of compound perorally in sheep; type: functional, Egg; conditions: route oral; in short: as §1
[11] = test system: Ovis aries; test: Percent reduction in Trichuris eggs per gram, after treatment with 400 mg/kg dose of compound perorally in sheep; type: functional, Egg; conditions: route oral; in short: as §1
[12] = species on record: Canis familiaris; test: percent reduction in Ancylostoma eggs per gram, after oral treatment of 150 mg/dog dose of compound in a single treatment; type: functional, Canis lupus familiaris, Egg
[13] = species on record: Canis familiaris; test: percent reduction in Uncinaria eggs per gram, after oral treatment of 50 mg/dog dose of compound in a single treatment; type: functional, Canis lupus familiaris, Egg; in short: as §3
[14] = species on record: Canis familiaris; test: percent reduction in Uncinaria eggs per gram, after oral treatment of 100 mg/dog dose of compound in a single treatment; type: functional, Canis lupus familiaris, Egg
[15] = test system: Ovis aries; test: Percent reduction in Nematodirus eggs per gram, after treatment with 400 mg/kg dose of compound perorally in sheep; type: functional, Egg; conditions: route oral; in short: as §2
[16] = test system: Ovis aries; test: Percent reduction in Moniezia eggs per gram, after treatment with 400 mg/kg dose of compound perorally in sheep; type: functional, Egg; conditions: route oral; in short: as §2
[17] = test system: Ovis aries; test: Percent reduction in Strongyloides eggs per gram, after treatment with 400 mg/kg dose of compound perorally in sheep; type: functional, Egg; conditions: route oral; in short: as §1
[18] = test system: Ovis aries; test: Percent reduction in Haemonchus eggs per gram, after treatment with 100 mg/kg dose of compound perorally in sheep; type: functional, Egg; conditions: route oral
In short: (§4)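 Naturally parasitized lambs received compound orally, either as the aqueous suspension by stomach tube or as finely ground powder in gelatin capsules by balling gun. Activity was judged by the clinical test method, as a significant decrease in posttreatment helminth egg counts.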

[19] = test system: Ovis aries; test: Percent reduction in Trichostrongylus eggs per gram, after treatment with 300 mg/kg dose of compound perorally in sheep; type: functional, Egg; conditions: route oral
[20] = test system: Ovis aries; test: Percent reduction in Strongyloides eggs per gram, after treatment with 300 mg/kg dose of compound perorally in sheep; type: functional, Egg; conditions: route oral; in short: as §1
[21] = species on record: Canis familiaris; test: percent reduction in Uncinaria eggs per gram, after oral treatment of 150 mg/dog dose of compound in a single treatment; type: functional, Canis lupus familiaris, Egg
[22] = species on record: Mus musculus; test: Percent clearance of Syphacaia obvelata from mouse after oral treatment of 1.87 mg/mouse/day; type: functional
In short: (§5)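 Mice naturally carrying Syphacia obvelata were experimentally infected with Nematospiroides dubius and Hymenolepis nana, then grouped after a 2-week prepatency. Finely ground compound was suspended in aqueous 0.10% carboxymethylcellulose, 0.04% polysorbate 80 and 0.0042% polyparaben, and 0.1 mL was given orally by cannula once daily for 4 days to five mice. Necropsy followed 2 days later, scoring presence or absence of each parasite. Control clearance was subtracted from the treated clearance.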

[23] = test system: Ovis aries; test: Percent reduction in Haemonchus eggs per gram, after treatment with 400 mg/kg dose of compound perorally in sheep; type: functional, Egg; conditions: route oral; in short: as §2
[24] = species on record: Canis familiaris; test: percent reduction in Ancylostoma eggs per gram, after oral treatment of 50 mg/dog dose of compound in a single treatment; type: functional, Canis lupus familiaris, Egg
[25] = species on record: Canis familiaris; test: percent reduction in Toxascaris eggs per gram, after oral treatment of 150 mg/dog dose of compound in a single treatment; type: functional, Canis lupus familiaris, Egg
[26] = species on record: Mus musculus; test: Percent clearance of Nematospiroides dubius from mouse after oral treatment of 1.875 mg/mouse/day; type: functional; in short: as §5
[27] = test system: Ovis aries; test: Percent reduction in Oesophagostomum eggs per gram, after treatment with 400 mg/kg dose of compound perorally in sheep; type: functional, Egg; conditions: route oral; in short: as §2
[28] = test system: Ovis aries; test: Percent reduction in Cooperia eggs per gram, after treatment with 400 mg/kg dose of compound perorally in sheep; type: functional, Egg; conditions: route oral; in short: as §4
[29] = species on record: Canis familiaris; test: percent reduction in Toxascaris eggs per gram, after oral treatment of 50 mg/dog dose of compound in a single treatment; type: functional, Canis lupus familiaris, Egg; in short: as §3
[30] = test system: Ovis aries; test: Percent reduction in Ostertagia eggs per gram, after treatment with 400 mg/kg dose of compound perorally in sheep; type: functional, Egg; conditions: route oral; in short: as §1
[31] = test system: Ovis aries; test: Percent reduction in Nematodirus eggs per gram, after treatment with 100 mg/kg dose of compound perorally in sheep; type: functional, Egg; conditions: route oral; in short: as §2
[32] = test system: Ovis aries; test: Percent reduction in Trichuris eggs per gram, after treatment with 300 mg/kg dose of compound perorally in sheep; type: functional, Egg; conditions: route oral

CSc1ccc(/C(Cl)=N/Nc2ccccc2)cc1
Reduction [1]: 100% | Reduction [2]: 25% | Reduction [3]: 100% | Reduction [4]: 100% | Reduction [5]: 100% | Reduction [6]: 94% | Reduction [7]: 98% | Reduction [8]: 100% | Reduction [9]: 98% | Reduction [10]: 100% | Reduction [11]: 38% | Reduction [12]: 84% | Reduction [13]: 86% | Reduction [14]: 99% | Reduction [15]: 100% | Reduction [16]: 100% | Reduction [17]: 100% | Reduction [18]: 98% | Reduction [19]: 100% | Reduction [20]: 100% | Reduction [21]: 91% | Parasite_Clearance [22]: 100% | Reduction [23]: 100% | Reduction [24]: 91% | Reduction [25]: 100% | Parasite_Clearance [26]: 100% | Reduction [27]: 100% | Reduction [28]: 100% | Reduction [29]: 69% | Reduction [30]: 100% | Reduction [31]: 100% | Reduction [32]: 73%
